Article PMC4824049 (Bioorganic & medicinal chemistry, 2015)
Entries after “also recorded” stand apart in the source; their conditions may differ. Values belong to the molecule of their own block, whether it stands above or below them.

Tests used:
cathepsin L [1] = molecular target: T1, cathepsin L (Homo sapiens, UniProt P07711); assay: Cathepsin L reaction progress curves / reversibility; format: biochemical; conditions: separate experiments, Supplementary data
In short: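 No pre-incubation. Test compound at final 10, 5, 1, 0.5, 0.1, 0.01 and 0.005 µM was mixed with Z-FR-AMC (final 10 µM), and the reaction was started by adding cathepsin L in assay buffer. AMC fluorescence (ex 355/em 460 nm) was read every 30 s for 50 min.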

[2] = tested on: MDA-MB-231 breast cancer cells; assay: MDA-MB-231 cell migration assay; format: cell-based, human; conditions: 25 μM
In short: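 MDA-MB-231 cells (DMEM, 10% FBS, gentamycin) were trypsinised at 80% confluence and counted. Each insert (8 µm pores, no Matrigel) received 50,000 cells in DMEM with 2% DMSO and test compound at 25 or 10 µM; the lower chamber held DMEM with 10% FBS as chemoattractant. E-64 served as positive control. After 24 h at 37 °C and 5% CO2, migrated cells were methanol-fixed and Diff-stained. Values were normalised to 2% DMSO vehicle, in triplicate.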

C3H mammary carcinoma = assay: Growth inhibition of C3H mammary carcinoma in CDF1 mice; format: in vivo; conditions: 20 mg/kg i.p., 5 daily treatments
HUVECs = assay: Cytotoxicity assay; format: cell-based, human; conditions: normal primary cells
In short: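 Pooled-donor HUVECs were grown on collagen-1-coated flasks in M200 with gentamycin, amphotericin B and low-serum growth supplement at 37 °C and 5% CO2, used at passage 5 or lower. Cells were seeded at 9,000/well for 24 h, then given ten-fold serial dilutions of test compound for 48 h. Plates were TCA-fixed and stained with 0.4% SRB for 30 min. Absorbance was read at 540 nm, normalised to 630 nm. GI50 came from at least two replicates, averaged over at least three experiments.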

Human liver Cathepsin B = Human liver Cathepsin B (Homo sapiens, UniProt P07858); assay: Cathepsin B inhibition assay; format: biochemical
In short: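 Human liver cathepsin B was pre-incubated with the test compound for 5 min at 37 °C, then Z-RR-AMC was added. Fluorescence (ex 355/em 460 nm) was read over 5 min at 37 °C. IC50 was fitted from triplicate experiments.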

human liver cathepsin L = human liver cathepsin L (Homo sapiens, UniProt P07711); assay: Cathepsin L inhibition assay; format: biochemical; conditions: tested up to 10,000 nM
[3] = E/Z isomerization in solution followed by 1H NMR; format: physicochemical; conditions: acetone, one week; isolated as Z isomer
cathepsin L [4] = molecular target: T1, cathepsin L; conditions: cited from earlier work

T1 sequence (P07711 114-288 limits assumed): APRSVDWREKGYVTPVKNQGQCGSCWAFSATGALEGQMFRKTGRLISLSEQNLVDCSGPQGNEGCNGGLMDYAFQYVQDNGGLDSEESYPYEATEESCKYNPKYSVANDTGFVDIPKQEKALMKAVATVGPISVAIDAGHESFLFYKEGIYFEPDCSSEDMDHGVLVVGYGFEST
T1 sequence (P07711 292-333 limits assumed): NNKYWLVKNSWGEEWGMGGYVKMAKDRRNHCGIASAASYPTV
human liver cathepsin L, sequence (P07711 114-288 limits assumed): as the sequence (P07711 114-288 limits assumed) above
human liver cathepsin L, sequence (P07711 292-333 limits assumed): as the sequence (P07711 292-333 limits assumed) above

SMILES: NC(=S)N/N=C(\c1ccccc1)c1cccc(C(=O)c2ccccc2)c1 [Compound 1, 3-Benzoylbenzophenone thiosemicarbazone]
reversibility of cathepsin L inhibition (cathepsin L [1]): slowly reversible
increase in inhibition of migration compared with positive control E-64 [2]: greater than 2 fold
tumor growth delay (in words) (C3H mammary carcinoma; C3H mammary carcinoma in CDF1 mice): showed efficacy in tumor growth delay; also recorded: modest, statistically relevant efficacy in tumor growth delay; also recorded: delayed growth in vivo
tolerability in mouse model (C3H mammary carcinoma; CDF1 mice bearing C3H mammary carcinoma): well-tolerated
cytotoxicity toward HUVECs (in words) (HUVECs): low cytotoxicity; also recorded: very low cytotoxicity

SMILES: NC(=S)N/N=C(\c1ccc(F)cc1)c1cccc(C(=O)c2ccc(F)cc2)c1 [Compound 8, 1,3-Bis(4-fluorobenzoyl)benzene thiosemicarbazone]
cytotoxicity toward HUVECs (in words) (HUVECs): low cytotoxicity; also recorded: very low cytotoxicity

activity against cathepsin B (in words) (Human liver Cathepsin B): inactive
activity against cathepsin L (in words) (human liver cathepsin L): no activity
SMILES: NC(=S)N/N=C(\c1ccc(Br)cc1)c1cccc(/C(=N/NC(N)=S)c2ccc(Br)cc2)c1 [Compound 10, 1,3-Bis(4-bromobenzoyl)benzene bis-thiosemicarbazone]

activity against cathepsin L (in words) (human liver cathepsin L): inactive
SMILES: CC(C)Oc1ccc(C(=O)c2cccc(/C(=N/NC(N)=S)c3ccc(OC(C)C)cc3)c2)cc1 [Compound 14, 1,3-Bis(4-isopropoxybenzoyl)benzene thiosemicarbazone]

SMILES: NC(=S)N/N=C(\c1cccc(O)c1)c1cc(Br)cc(C(=O)c2cccc(O)c2)c1 [Compound 31, 1,3-Bis(3-hydroxybenzoyl)-5-bromobenzene thiosemicarbazone]
cytotoxicity toward HUVECs (in words) (HUVECs): very low cytotoxicity

isomerization on standing in solution [3]: did not isomerize
reversibility of cathepsin L inhibition (cathepsin L [1]): slowly reversible
SMILES: NC(=S)N/N=C(\c1cc(Br)cc(C(=O)c2ccccc2F)c1)c1ccccc1F [Compound 32, 1,3-Bis(2-fluorobenzoyl)-5-bromobenzene thiosemicarbazone]
cytotoxicity toward HUVECs (in words) (HUVECs): low cytotoxicity; also recorded: very low cytotoxicity

SMILES: NC(=S)NN=C(c1cccc(O)c1)c1cccc(Br)c1 [X, (3-bromo-3′-hydroxybenzophenone) thiosemicarbazone]
kinetic analysis of cathepsin L inhibition (cathepsin L [4]): time-dependent and slowly reversible
